Publication PMC7439439 (Science Advances, 2020)
Where two headings read alike, the source gives them in different places.

Legend:
[1] = system: RCAS-based DIPG tumors; experiment: Survival study in tumor-bearing RCAS mice; type: in vivo
In short: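 DIPG was induced in 3–5-day-old Ntva/p53fl/fl pups by pontine injection of DF1 cells carrying RCAS-PDGFB, H3K27M-GFP, CRE and luciferase. From day 21–24, over 2 weeks, mice received one of: intraperitoneal 10 mg/kg in 10% DMSO/36% PEG/54% PBS; intraperitoneal vehicle; or one or four CEDs of 10 μl, 100 μM in 1% DMSO/PBS (or vehicle), 72 h apart, each over 6 min. End point was ≥10% weight loss on two consecutive measurements, or other end points. Survival was analysed by log-rank.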

[2] = system: SF8628 orthotopic DIPG tumors; experiment: Orthotopic SF8628 xenograft, histology after treatment; type: in vivo, SCID mice
In short: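 NOD/SCID mice received 1 million luciferase-transduced SF8628 cells stereotactically into the pons (1.0 mm right, 0.5 mm posterior, 5.0 mm deep from lambda). Treatment started 21–24 days later over 2 weeks, using four CED infusions about 72 h apart, each over 6 min at 1.67 μl/min. Brains were then harvested. Nuclei on H&E and Ki67+ nuclei were counted on ≥5 40× fields. Apoptosis index was Cc3+ cells divided by tumour area × cellularity. H3Ac+ nuclei were counted per 10× field after colour deconvolution, Gaussian blur and thresholding.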

[3] = Safety in mice; type: in vivo
[4] = system: luciferase-tagged SF8628 flank tumors; experiment: Flank model of DIPG, intraperitoneal treatment; type: in vivo, athymic-nude mice
In short: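 Athymic-nude mice received subcutaneous right-flank implants of 40-mm3 chunks of luciferase-tagged SF8628 tumours grown in other nude mice. Tumour presence was confirmed by luciferase scan at 1 week. Dosing began at a mean caliper volume of 140 mm3: reference HDAC inhibitor 10 mg/kg, test compound 12 mg/kg (molecular-weight adjusted), or vehicle (10% DMSO, 36% PEG, 54% PBS). Dosing stopped at 1500 mm3 or euthanasia end points. Tumours were harvested on the last treatment day for acetylated-H3 immunoblot with GAPDH as loading control.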

[5] = primate studies, oral delivery; cited from earlier work
[6] = 11 patients, oral formulation; cited from earlier work
[7] = four CED doses at 72-hour intervals

SMILES: Cc1[nH]c2ccccc2c1CCNCc1ccc(/C=C/C(=O)NO)cc1 [panobinostat]
- median survival ([1]; 4× CED, 10 μl 100 μM, 72 hours apart): 63 days
- median survival ([1]; intraperitoneally, 10 mg/kg, over 2 weeks): 35 days
- median survival ([1]; single CED session, 10 μl 100 μM): 37.5 days
- H3Ac in tumor cells versus intraperitoneal vehicle [2, 7]: increase in H3Ac in tumor cells
- Ki67+ cycling cells versus vehicle [2, 7]: decrease in overall Ki67^+ cycling cells
- apoptotic cell death, cleaved caspase-3 positive cells [2, 7]: increase in apoptotic cell death
- tumor cellularity versus vehicle ([2]; four CED doses at 72-hour intervals, H&E): decrease in tumor cellularity
- histological effects (cellularity, Ki67, Cc3, H3Ac) ([2]; systemic treatment): failed to achieve any of these results
- toxicity after systemic injections [3]: significant toxicities including weight loss
- H3Ac in tumors by Western blotting ([4]; animals sacrificed on the last day of treatment): recovery of H3Ac
- tumor growth compared to vehicle ([4]; caliper tumor volume, daily intraperitoneal for 2 weeks): slowed down tumor growth
- detection in CSF [5]: failed at detecting significant amounts
- detection in CSF [6]: not detected
